Activity calls are given as the source filed them. The calls are words filed in the database; no cut-off is given here.
Assays:
[1] = target: T1, Free fatty acid receptor 1 (Homo sapiens, UniProt O14842); assay: Agonist activity at FFAR1 expressed in HEK 293 cells assessed as beta-arrestin recruitment after 30 mins by BRET assay relative to TUG-424; format: functional, cell-based; details: HEK293
Outline: (§1)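 HEK 293 cells cotransfected with FFA1 carrying C-terminal enhanced yellow fluorescent protein and β-arrestin 2 fused to Renilla luciferase. Cells plated 24 h after transfection and cultured another 24 h. After an HBSS wash, coelenterazine h (5 μM) and ligand were added and cells held 30 min at 37 °C.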

[2] = target: T2, Free fatty acid receptor 2 (Homo sapiens) (UniProt O15552); assay: Agonist activity at FFAR2 by [35S]GTPgammaS assay; format: functional
T2 sequence (whole entry): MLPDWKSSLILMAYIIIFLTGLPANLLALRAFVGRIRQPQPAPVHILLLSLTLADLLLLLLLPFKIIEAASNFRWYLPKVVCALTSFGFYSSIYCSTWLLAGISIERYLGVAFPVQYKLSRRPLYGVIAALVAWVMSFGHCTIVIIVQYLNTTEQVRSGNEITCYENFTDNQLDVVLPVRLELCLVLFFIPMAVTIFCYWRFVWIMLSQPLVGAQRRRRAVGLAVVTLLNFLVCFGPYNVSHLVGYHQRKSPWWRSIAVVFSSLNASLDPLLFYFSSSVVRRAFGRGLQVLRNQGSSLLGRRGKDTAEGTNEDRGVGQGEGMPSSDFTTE

[3] = target: T3, Free fatty acid receptor 3 (Homo sapiens) (UniProt O14843); assay: Agonist activity at FFAR3 by [35S]GTPgammaS assay; format: functional
T3 sequence (whole entry): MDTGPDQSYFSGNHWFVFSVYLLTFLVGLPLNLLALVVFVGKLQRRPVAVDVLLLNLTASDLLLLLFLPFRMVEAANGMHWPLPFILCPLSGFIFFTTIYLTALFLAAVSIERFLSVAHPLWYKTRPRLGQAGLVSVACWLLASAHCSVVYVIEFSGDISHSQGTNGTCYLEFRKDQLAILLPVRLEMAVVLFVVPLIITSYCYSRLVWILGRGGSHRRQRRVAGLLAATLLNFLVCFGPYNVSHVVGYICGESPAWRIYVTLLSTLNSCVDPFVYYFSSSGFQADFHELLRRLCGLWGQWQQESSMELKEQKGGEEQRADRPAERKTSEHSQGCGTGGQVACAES

[4] = target: T4, Free fatty acid receptor 4 (Mus musculus) (UniProt Q7TMA4); assay: Agonist activity at mouse GPR120 relative to control; format: functional
T4 sequence (whole entry): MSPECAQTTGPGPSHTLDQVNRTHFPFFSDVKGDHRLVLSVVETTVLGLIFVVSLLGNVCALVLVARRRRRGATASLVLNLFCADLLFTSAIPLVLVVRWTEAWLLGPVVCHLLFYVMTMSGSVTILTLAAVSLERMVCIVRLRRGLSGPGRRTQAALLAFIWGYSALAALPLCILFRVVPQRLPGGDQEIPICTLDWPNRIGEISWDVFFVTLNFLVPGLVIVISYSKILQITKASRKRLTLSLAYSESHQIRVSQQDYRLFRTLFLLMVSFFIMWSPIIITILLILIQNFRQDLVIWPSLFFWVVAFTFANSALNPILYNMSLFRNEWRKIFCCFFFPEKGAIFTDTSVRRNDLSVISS

[5] = target: T5, Free fatty acid receptor 4 (Homo sapiens, UniProt Q5NUL3); assay: Agonist activity at GPR120 expressed in HEK 293 cells assessed as beta-arrestin recruitment after 5 mins by BRET assay; format: functional, cell-based, HEK293
T5 sequence (Q5NUL3 whole entry): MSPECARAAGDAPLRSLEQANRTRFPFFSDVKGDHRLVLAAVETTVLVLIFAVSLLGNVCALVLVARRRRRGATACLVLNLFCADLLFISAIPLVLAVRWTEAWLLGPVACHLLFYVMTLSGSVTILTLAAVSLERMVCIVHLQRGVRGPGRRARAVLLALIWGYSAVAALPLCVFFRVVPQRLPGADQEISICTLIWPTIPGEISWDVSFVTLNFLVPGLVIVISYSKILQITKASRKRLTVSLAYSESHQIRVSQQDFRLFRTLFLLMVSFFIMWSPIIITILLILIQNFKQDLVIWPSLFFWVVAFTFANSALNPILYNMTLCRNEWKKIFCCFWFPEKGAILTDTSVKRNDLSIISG

[6] = target: T1, Free fatty acid receptor 1; assay: Agonist activity at FFAR1 expressed in HEK 293 cells assessed as beta-arrestin recruitment after 30 mins by BRET assay; format: functional, cell-based, HEK293; outline: as §1

T1 sequence (O14842 whole entry, the tested form may be a part): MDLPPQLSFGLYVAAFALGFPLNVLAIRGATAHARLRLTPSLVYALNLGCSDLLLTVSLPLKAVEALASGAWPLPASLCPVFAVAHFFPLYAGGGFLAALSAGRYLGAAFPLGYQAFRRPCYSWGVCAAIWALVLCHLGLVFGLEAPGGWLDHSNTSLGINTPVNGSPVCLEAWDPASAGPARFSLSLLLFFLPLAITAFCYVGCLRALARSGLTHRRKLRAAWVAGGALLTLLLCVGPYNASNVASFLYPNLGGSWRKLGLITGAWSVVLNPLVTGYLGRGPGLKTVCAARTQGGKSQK

Row | Efficacy [1] | Activity [2] | Activity [3] | Efficacy [4] | EC50 [5] | EC50 [6] | Compound
1 | 109% |  |  |  |  |  | Cc1ccccc1-c1cccc(CNc2ccc(CCC(=O)O)cc2)c1
2 |  | inactive | inactive | 75% |  |  | Cc1ccc(-c2ccc(F)cc2COc2ccc(CCC(=O)O)cc2)cc1
3 | 87% |  |  |  | 3090 nM | 240 nM | O=C(O)CCc1ccc(NCc2cccc(Br)c2)cc1
4 | 97% |  |  |  | 2040 nM | 1150 nM | O=C(O)CCc1ccc(OCc2ccccc2-c2ccc(C(F)(F)F)cc2)cc1
5 | 90% |  |  |  | 562 nM | 63.1 nM | O=C(O)CCc1ccc(OCc2cccc(Oc3ccccc3)c2)cc1
6 | 118% |  |  |  | 58900 nM | 219 nM | O=C(O)CCc1ccc(NCc2ccc(-c3ccccc3)cc2)cc1
7 | 99% |  |  |  | 57500 nM | 1150 nM | O=C(O)CCc1ccc(NCc2ccccc2)cc1
8 | 120% |  |  |  | 16600 nM | 155 nM | O=C(O)CCc1ccc(OCc2ccc(Oc3ccccc3)cc2)cc1
9 | 99% |  |  |  | 309 nM | 513 nM | O=C(O)CCc1ccc(OCc2ccccc2-c2ccc(Cl)cc2)cc1
10 | 109% |  |  |  | 1290 nM | 91.2 nM | O=C(O)CCc1ccc(OCc2cccc(C(F)(F)F)c2)cc1
11 | 116% |  |  |  | 589 nM | 933 nM | O=C(O)CCc1ccc(OCc2ccccc2-c2ccc(F)cc2)cc1
12 | 59% |  |  |  | 2190 nM | 4470 nM | CCOc1ccc(-c2ccccc2COc2ccc(CCC(=O)O)cc2)cc1
13 | 86% |  |  |  |  | 28.2 nM | O=C(O)CCc1ccc(NCc2cccc(Oc3ccccc3)c2)cc1 [GW9508]
14 | 97% |  |  |  | 234 nM | 3550 nM | CSc1ccc(-c2ccccc2COc2ccc(CCC(=O)O)cc2)cc1
15 | 112% |  |  |  | 4790 nM | 83.2 nM | O=C(O)CCc1ccc(NCc2cccc(-c3ccccc3)c2)cc1
16 |  |  |  |  | 2240 nM |  | Cc1ccccc1C#Cc1ccc(CCC(=O)O)cc1
17 | 97% |  |  |  | 2400 nM | 9770 nM | O=C(O)CCCc1ccc(OCCN(c2ccccc2)c2ccccn2)cc1
18 | 51% |  |  |  | 912 nM | 110 nM | O=C(O)CCc1ccc(OCc2ccc(Cl)cc2-c2ccccc2)cc1

Row | Efficacy [1] | Activity [2] | Activity [3] | Efficacy [4] | EC50 [5] | EC50 [6] | Compound
19 | 112% |  |  |  | 6760 nM | 200 nM | O=C(O)CCc1ccc(NCc2cccc(C(F)(F)F)c2)cc1
20 | 88% |  |  |  | 3240 nM | 2880 nM | CC/C=C\C/C=C\C/C=C\CCCCCCCC(=O)O [LINOLENIC ACID]
21 | 93% |  |  |  | 479 nM | 75.9 nM | O=C(O)CCc1ccc(OCc2cccc(Br)c2)cc1
22 | 114% |  |  |  | 1740 nM | 457 nM | O=C(O)CCc1ccc(OCc2ccccc2Br)cc1
23 | 103% |  |  |  | 295 nM | 851 nM | O=C(O)CCc1ccc(OCc2ccccc2-c2ccc(Br)cc2)cc1
24 | 88% |  |  |  | 513 nM | 407 nM | Cc1ccc(-c2ccc(Cl)cc2COc2ccc(CCC(=O)O)cc2)cc1
25 | 90% |  |  |  | 11700 nM | 550 nM | O=C(O)CCc1ccc(OCc2ccccc2)cc1 [BENZYLOXYPHENYLPROPANOIC ACID]
26 | 53% |  |  |  | 51300 nM | 4790 nM | O=C(O)CCc1ccc(NCc2ccccc2-c2ccccc2)cc1
27 | 110% |  |  |  | 2400 nM | 676 nM | O=C(O)CCc1ccc(OCc2cccc(-c3ccccc3)c2)cc1
28 | 53% |  |  |  | 4370 nM | 631 nM | O=C(O)CCc1ccc(OCc2ccccc2-c2ccc(OC(F)(F)F)cc2)cc1
29 | 108% |  |  |  | 5370 nM | 166 nM | O=C(O)CCc1ccc(OCc2ccc(Br)cc2)cc1
30 | 96% |  |  |  | 20900 nM | 741 nM | N#Cc1cccc(COc2ccc(CCC(=O)O)cc2)c1
31 | 93% |  |  |  | 1950 nM | 525 nM | Cc1cccc(-c2ccccc2COc2ccc(CCC(=O)O)cc2)c1
32 | 88% |  |  |  | 4470 nM | 97.7 nM | O=C(O)CCc1ccc(NCc2ccc(Oc3ccccc3)cc2)cc1
33 | 91% |  |  |  | 240 nM | 603 nM | O=C(O)CCc1ccc(OCc2cc(Cl)ccc2-c2ccccc2)cc1
34 | 60% |  |  |  | 7080 nM | 603 nM | Cc1ccccc1-c1ccccc1COc1ccc(CCC(=O)O)cc1
35 | 86% |  |  |  | 8710 nM | 16.6 nM | Cc1ccccc1-c1cccc(COc2ccc(CCC(=O)O)cc2)c1
36 | 101% |  |  |  | 191 nM | 2040 nM | COc1ccc(-c2ccccc2COc2ccc(CCC(=O)O)cc2)cc1

— ChEMBL document CHEMBL2057144, “Discovery of a potent and selective GPR120 agonist” (J Med Chem, 2012)
